In ChEMBL document CHEMBL2396553, “C3'-endo-puckered pyrrolidine containing PNA has favorable geometry for RNA binding: novel ethano locked PNA (ethano-PNA)” (Bioorg Med Chem, 2013) one finds Activity and Tm data, which are given here for seven compounds.

As a reminder, the Tm is the temperature at which the thermal transition is half complete.

Calls of active or inactive are those of the source. The rule behind the calls is not given here.

The nature of test [1]: Binding affinity to 5'-UGGAGUGUGACAAUGGUG RNA (unknown origin) at 1 uM by circular dichroism analysis. In a few lines:
(§1)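 CD spectra of 1 µM complexes in 10 mM sodium phosphate pH 7.0 with 10 mM NaCl, annealed 90 °C for 5 min and slow-cooled to room temperature. Recorded at room temperature from 320 to 210 nm at 100 nm/min in a 1 cm path cuvette. At least 8 scans averaged.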
For orientation: Circular dichroism is the unequal absorption of left and right circularly polarised light.

Test [2] relates to Nucleic Acid. Nature of the test: Binding affinity to 5'-UGGAGUGAGACAAUGGUG mismatch RNA (unknown origin) assessed as melting temperature at 100 mM by UV-thermal denaturation assay. Type of test: nucleic-acid assay. The settings on record: 100 mM NaCl. In short, it runs like this: (§2)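 Each strand 1 µM (concentrations from nucleobase molar extinction coefficients) in 10 mM sodium phosphate pH 7.0 with 10 or 100 mM NaCl. Annealed 90 °C for 5 min, slow-cooled to room temperature then 0 °C. Absorbance at 260 nm followed from 10 to 85 °C at 0.5 °C/min. Tm taken from first-derivative curves. At least three runs, accurate within 0.3 °C.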

Test [3] has as its system Nucleic Acid. Description: Binding affinity to 5'-UGGAGUGAGACAAUGGUG mismatch RNA (unknown origin) assessed as melting temperature at 10 mM by UV-thermal denaturation assay. Type of test: nucleic-acid assay. The settings on record: 10 mM NaCl. In a few lines: as §2
In test [4] the test system is Nucleic Acid. Description: Binding affinity to 5'-UGGAGUGUGACAAUGGUG RNA (unknown origin) assessed as melting temperature at 100 mM by UV-thermal denaturation assay. Type of test: nucleic-acid assay. Particulars: 100 mM NaCl. In a few lines: as §2
Test [5] is described as follows: Binding affinity to 5'-TGGAGTGTGACAATGGTG cDNA (unknown origin) at 1 uM by circular dichroism analysis. In short, it runs like this: as §1
The subject of test [6] is Nucleic Acid. Nature of the test: Binding affinity to 5'-UGGAGUGUGACAAUGGUG RNA (unknown origin) assessed as melting temperature at 10 mM by UV-thermal denaturation assay. Particulars: 10 mM NaCl. The format is nucleic-acid assay. In a few lines:
as §2

In test [7] the test system is Nucleic Acid. Description: Binding affinity to 5'-TGGAGTGTGACAATGGTG cDNA (unknown origin) assessed as melting temperature at 10 mM by UV-thermal denaturation assay. The format is nucleic-acid assay. Particulars: 10 mM NaCl. In short, it runs like this:
as §2

Test [8] relates to Nucleic Acid. Nature of the test: Binding affinity to 5'-TGGAGTGTGACAATGGTG cDNA (unknown origin) assessed as melting temperature at 100 mM by UV-thermal denaturation assay. The format is nucleic-acid assay. The settings on record: 100 mM NaCl. In short, it runs like this: as §2

`Cc1cn(CC(=O)N(CCNC(=O)CN(CCNC(=O)CN(CCN)C(=O)Cn2ccc(N)nc2=O)C(=O)Cn2cnc3c(N)ncnc32)CC(=O)NCCN(CC(=O)NCCN(CC(=O)N2C[C@@H](N(CC(=O)NCCN(CC(=O)NCCN(CC(=O)NCCN(CC(=O)NCCN(CC(=O)NCCN(CC(=O)NCCN(CC(=O)N[C@@H](CCCCN)C(N)=O)C(=O)Cn3cc(C)c(=O)[nH]c3=O)C(=O)Cn3ccc(N)nc3=O)C(=O)Cn3cnc4c(N)ncnc43)C(=O)Cn3ccc(N)nc3=O)C(=O)Cn3cnc4c(N)ncnc43)C(=O)Cn3ccc(N)nc3=O)C(=O)Cn3cc(C)c(=O)[nH]c3=O)C[C@H]2CN)C(=O)Cn2cnc3c(=O)[nH]c(N)nc32)C(=O)Cn2cc(C)c(=O)[nH]c2=O)c(=O)[nH]c1=O`: the outcome in test [1] and in test [5] was Active. The Tm worked out at 44.7 °C in test [2]; 46.7 °C in test [3]; 57.2 °C in test [4]; 60.4 °C in test [6]; 51.8 °C in test [7]; 46.6 °C in test [8].

Turning to `Cc1cn(CC(=O)N(CCNC(=O)CN(CCNC(=O)CN(CCN)C(=O)Cn2ccc(N)nc2=O)C(=O)Cn2cnc3c(N)ncnc32)CC(=O)NCCN(CC(=O)NCCN(CC(=O)N2C[C@@H](N(CC(=O)NCCN(CC(=O)NCCN(CC(=O)NCCN(CC(=O)NCCN(CC(=O)NCCN(CC(=O)NCCN(CC(=O)N[C@@H](CCCCN)C(N)=O)C(=O)Cn3cc(C)c(=O)[nH]c3=O)C(=O)Cn3ccc(N)nc3=O)C(=O)Cn3cnc4c(N)ncnc43)C(=O)Cn3ccc(N)nc3=O)C(=O)Cn3cnc4c(N)ncnc43)C(=O)Cn3ccc(N)nc3=O)C(=O)Cn3cc(C)c(=O)[nH]c3=O)C[C@H]2CNC(=N)N)C(=O)Cn2cnc3c(=O)[nH]c(N)nc32)C(=O)Cn2cc(C)c(=O)[nH]c2=O)c(=O)[nH]c1=O`, the result in test [1] and in test [5] was Active. Moreover, the midpoint of thermal melting (Tm) in test [2] was found to be 46.3 °C; in test [3] it was 47.1 °C; in test [4] it was 59.4 °C; in test [6], 62.7 °C; in test [7], 53.7 °C; in test [8], 48.8 °C.

In the case of `Cc1cn(CC(=O)N(CCNC(=O)CN(CCNC(=O)CN(CCNC(=O)CN(C(=O)Cn2cc(C)c(=O)[nH]c2=O)[C@H]2C[C@@H](CNC(=N)N)N(C(=O)CN(CCNC(=O)CN(CCN)C(=O)Cn3ccc(N)nc3=O)C(=O)Cn3cnc4c(N)ncnc43)C2)C(=O)Cn2cc(C)c(=O)[nH]c2=O)C(=O)Cn2cnc3c(=O)[nH]c(N)nc32)CC(=O)NCCN(CC(=O)NCCN(CC(=O)NCCN(CC(=O)NCCN(CC(=O)NCCN(CC(=O)NCCN(CC(=O)N[C@@H](CCCCN)C(N)=O)C(=O)Cn2cc(C)c(=O)[nH]c2=O)C(=O)Cn2ccc(N)nc2=O)C(=O)Cn2cnc3c(N)ncnc32)C(=O)Cn2ccc(N)nc2=O)C(=O)Cn2cnc3c(N)ncnc32)C(=O)Cn2ccc(N)nc2=O)c(=O)[nH]c1=O`, the result in test [1] and in test [5] was Active. The Tm is 46.8 °C in test [2]; 53.6 °C in test [3]; 60.7 °C in test [4]; 68.1 °C in test [6]; 60.6 °C in test [7]; 56.3 °C in test [8].

For the compound `Cc1cn(CC(=O)N(CCNC(=O)CN(CCNC(=O)CN(CCNC(=O)CN(C(=O)Cn2cc(C)c(=O)[nH]c2=O)[C@H]2CCN(C(=O)CN(CCNC(=O)CN(CCN)C(=O)Cn3ccc(N)nc3=O)C(=O)Cn3cnc4c(N)ncnc43)C2)C(=O)Cn2cc(C)c(=O)[nH]c2=O)C(=O)Cn2cnc3c(=O)[nH]c(N)nc32)CC(=O)NCCN(CC(=O)NCCN(CC(=O)NCCN(CC(=O)NCCN(CC(=O)NCCN(CC(=O)NCCN(CC(=O)N[C@@H](CCCCN)C(N)=O)C(=O)Cn2cc(C)c(=O)[nH]c2=O)C(=O)Cn2ccc(N)nc2=O)C(=O)Cn2cnc3c(N)ncnc32)C(=O)Cn2ccc(N)nc2=O)C(=O)Cn2cnc3c(N)ncnc32)C(=O)Cn2ccc(N)nc2=O)c(=O)[nH]c1=O`, the result in test [1] and in test [5] was Active. Also, the Tm was found to be 43.3 °C in test [2]; 50.8 °C in test [3]; 59.9 °C in test [4]; 65.5 °C in test [6]; 55.8 °C in test [7]; 50 °C in test [8].

Take `Cc1cn(CC(=O)N(CCNC(=O)CN(CCNC(=O)CN(CCNC(=O)CN(CCNC(=O)CN(CCNC(=O)CN(CCN)C(=O)Cn2ccc(N)nc2=O)C(=O)Cn2cnc3c(N)ncnc32)C(=O)Cn2cc(C)c(=O)[nH]c2=O)C(=O)Cn2cc(C)c(=O)[nH]c2=O)C(=O)Cn2cnc3c(=O)[nH]c(N)nc32)CC(=O)NCCN(CC(=O)NCCN(CC(=O)NCCN(CC(=O)NCCN(CC(=O)NCCN(CC(=O)NCCN(CC(=O)N[C@@H](CCCCN)C(N)=O)C(=O)Cn2cc(C)c(=O)[nH]c2=O)C(=O)Cn2ccc(N)nc2=O)C(=O)Cn2cnc3c(N)ncnc32)C(=O)Cn2ccc(N)nc2=O)C(=O)Cn2cnc3c(N)ncnc32)C(=O)Cn2ccc(N)nc2=O)c(=O)[nH]c1=O`: the outcome in test [1] and in test [5] was Active. For the same compound, the Tm in test [2] came out at 53 °C; in test [3] it was 55.1 °C; in test [4], 63.7 °C; in test [6], 66.1 °C; in test [7], 64.6 °C; in test [8] it was 60.1 °C.

With `Cc1cn(CC(=O)N(CCNC(=O)CN(CCNC(=O)CN(CCN)C(=O)Cn2ccc(N)nc2=O)C(=O)Cn2cnc3c(N)ncnc32)CC(=O)NCCN(CC(=O)NCCN(CC(=O)N2CC[C@H](N(CC(=O)NCCN(CC(=O)NCCN(CC(=O)NCCN(CC(=O)NCCN(CC(=O)NCCN(CC(=O)NCCN(CC(=O)N[C@@H](CCCCN)C(N)=O)C(=O)Cn3cc(C)c(=O)[nH]c3=O)C(=O)Cn3ccc(N)nc3=O)C(=O)Cn3cnc4c(N)ncnc43)C(=O)Cn3ccc(N)nc3=O)C(=O)Cn3cnc4c(N)ncnc43)C(=O)Cn3ccc(N)nc3=O)C(=O)Cn3cc(C)c(=O)[nH]c3=O)C2)C(=O)Cn2cnc3c(=O)[nH]c(N)nc32)C(=O)Cn2cc(C)c(=O)[nH]c2=O)c(=O)[nH]c1=O`, the result in test [1] and in test [5] was Active. For the same compound, the Tm came out at 42.2 °C in test [2]; 45.4 °C in test [3]; 52.3 °C in test [4]; 59.4 °C in test [6]; 49.7 °C in test [7]; 46.2 °C in test [8].

On to `Cc1cn(CC(=O)N(CCNC(=O)CN(CCNC(=O)CN(CCNC(=O)CN(C(=O)Cn2cc(C)c(=O)[nH]c2=O)[C@H]2C[C@@H](CN)N(C(=O)CN(CCNC(=O)CN(CCN)C(=O)Cn3ccc(N)nc3=O)C(=O)Cn3cnc4c(N)ncnc43)C2)C(=O)Cn2cc(C)c(=O)[nH]c2=O)C(=O)Cn2cnc3c(=O)[nH]c(N)nc32)CC(=O)NCCN(CC(=O)NCCN(CC(=O)NCCN(CC(=O)NCCN(CC(=O)NCCN(CC(=O)NCCN(CC(=O)N[C@@H](CCCCN)C(N)=O)C(=O)Cn2cc(C)c(=O)[nH]c2=O)C(=O)Cn2ccc(N)nc2=O)C(=O)Cn2cnc3c(N)ncnc32)C(=O)Cn2ccc(N)nc2=O)C(=O)Cn2cnc3c(N)ncnc32)C(=O)Cn2ccc(N)nc2=O)c(=O)[nH]c1=O`, for which the result in test [1] and in test [5] was Active. Also, the Tm was 45.7 °C in test [2]; 51.8 °C in test [3]; 60.1 °C in test [4]; 66.3 °C in test [6]; 57.1 °C in test [7]; 53.8 °C in test [8].
